Assay results of several laboratories.
Each line is one published result; the experiments were not run side by side.
ALDH2: Aldehyde dehydrogenase, mitochondrial (ALDH2, Homo sapiens, UniProt P05091)
CHRM1: Muscarinic acetylcholine receptor M1 (CHRM1, Homo sapiens, UniProt P11229)
HDAC11: Histone deacetylase 11 (HDAC11, Homo sapiens, UniProt Q96DB2)
CYP3A4: Cytochrome P450 3A4 (CYP3A4, Homo sapiens, UniProt P08684)
CYP1A2: Cytochrome P450 1A2 (CYP1A2, Homo sapiens, UniProt P05177)

SMILES | target | assay | system | conditions | IC50
COc1nc2ccc(Br)cc2cc1[C@@H](c1ccccc1)[C@@](O)(CCN(C)C)c1cccc2ccccc12 | ALDH2 | enzyme activity, inhibitor, fluorescence |  |  | < 10 µM
O=C(CCNC(=O)CNC(=O)CC(c1ccccc1)(c1ccccc1)c1ccccc1)NCC1CCN(Cc2ccc(F)cc2)CC1 | CHRM1 | ligand displacement, radioligand |  | cell membranes | 5.9 µM
COc1ccc(N(Cc2csc(-c3ccc(C)cc3)n2)C(=O)CCCCCC(=O)NO)cc1 | HDAC11 | enzyme activity, inhibitor |  |  | > 10 µM
O=C1Nc2ccccc2C12CC2c1cc(Cl)c(O)c(Cl)c1 (centres unmarked) | ALDH2 | enzyme activity, inhibitor, fluorescence |  |  | > 50 µM
O=C(O)c1cc(-c2ccc(-n3ccnn3)cc2)c2ccc(-c3ccc(C(F)(F)F)cc3)cc2c1 | CYP3A4 | enzyme activity, inhibitor |  |  | 7.07 µM
Cc1cccc2c1NC(=O)/C2=C/c1cc(Cl)c(O)c(Cl)c1 | ALDH2 | enzyme activity, inhibitor, fluorescence |  |  | 12.7 µM
CCCN(CCC)S(=O)(=O)c1ccc(C(=O)O)cc1 | Taste receptor type 2 member 14 (TAS2R14, Homo sapiens, UniProt Q9NYV8, S265A) | inositol phosphate, antagonist, TR-FRET |  |  | 1000 µM
CC(C)(C)S(=O)(=O)c1cc2c(Nc3ccc4scnc4c3)ncnc2cc1OCCOP(=O)(O)O | CYP3A4 | enzyme activity, inhibitor | human, liver microsomes | 5 min, pH 7.4, testosterone probe | 49 µM
O=C(CCNC(=O)CNC(=O)CC(c1ccccc1)(c1ccccc1)c1ccccc1)NC[C@@H]1CCCN(Cc2cccnc2F)C1 | CHRM1 | ligand displacement, radioligand |  | cell membranes | > 30 µM
COc1ccc(N(Cc2csc(-c3ccccc3)n2)C(=O)CCCCCC(=O)NO)cc1 | HDAC11 | enzyme activity, inhibitor |  |  | > 10 µM
CC(C)C[C@H](NC(=O)[C@@H](NC(=O)N[C@@H](Cc1ccccc1)C(=O)O)[C@@H]1CCN=C(N)N1)C(=O)N[C@H](C=O)Cc1ccccc1 | Chymase (CMA1, Homo sapiens, UniProt P23946) | enzyme activity, inhibitor |  |  | 0.00777 µM
OCc1ccc(-c2nn(Cc3ccccc3)c3ccccc23)o1 | CYP1A2 | enzyme activity, inhibitor | human, liver microsomes |  | 0.9 µM
Nc1cnccc1Nc1ccc(Cl)c(Cl)c1 | Endonuclease III-like protein 1 (NTHL1, Homo sapiens, UniProt P78549) | enzyme activity, inhibitor |  |  | > 100 µM
CCc1cnn2c(NCc3ccc[n+]([O-])c3)cc(N3CCCC[C@H]3CCO)nc12 | Tyrosine-protein kinase JAK1 (JAK1, Homo sapiens, UniProt P23458) | enzyme activity, inhibitor, ELISA |  |  | 0.062 µM
Nc1nc2c(s1)C(c1ccccc1Cl)CC(=O)N2 (centres unmarked) | ALDH2 | enzyme activity, inhibitor, fluorescence |  |  | < 10 µM
CN(C)C(=O)c1cc2cnc(Nc3ccc(-c4ccc5c(=O)cc(N6CCOCC6)oc5c4)cc3)nc2n1C1CCCC1 | CYP1A2 | enzyme activity, inhibitor, fluorescence |  | pH 8 | > 100 µM
CCc1oc2ccccc2c1C(=O)c1cc(Br)c(O)c(Br)c1 | Solute carrier organic anion transporter family member 1B1 (SLCO1B1, Homo sapiens, UniProt Q9Y6L6) | transporter uptake, inhibitor, radiometric |  | oocytes | 1.54 µM
